Columns and labels:
Cholinesterase [1] = biological target: T1, Cholinesterase (Equus caballus, UniProt P81908); assay: Inhibition of equine serum BChE using S-butyrylthiocholine chloride as substrate preincubated for 15 mins followed by substrate addition by Ellman's method
Method in brief: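 Modified Ellman assay with equine serum BChE in 0.1 M sodium phosphate, pH 8. Enzyme preincubated with sample (DMSO, 1% final) for 15 min at 25 °C. DTNB (10 mM stock) then added, followed by S-butyrylthiocholine chloride (14 mM stock). Triplicates, blank-corrected; % inhibition calculated relative to control.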

[2] = Selectivity index, ratio of IC50 for AChE (unknown origin) to IC50 for equine serum BChE
[3] = Selectivity ratio of IC50 for equine serum BChE to IC50 for AChE (unknown origin)
Acetylcholinesterase [4] = biological target: T2, Acetylcholinesterase (Homo sapiens, UniProt P22303); assay: Inhibition of AChE (unknown origin) using acetylthiocholine iodide as substrate preincubated for 15 mins followed by substrate addition by Ellman's method
T2 sequence (P22303 whole entry): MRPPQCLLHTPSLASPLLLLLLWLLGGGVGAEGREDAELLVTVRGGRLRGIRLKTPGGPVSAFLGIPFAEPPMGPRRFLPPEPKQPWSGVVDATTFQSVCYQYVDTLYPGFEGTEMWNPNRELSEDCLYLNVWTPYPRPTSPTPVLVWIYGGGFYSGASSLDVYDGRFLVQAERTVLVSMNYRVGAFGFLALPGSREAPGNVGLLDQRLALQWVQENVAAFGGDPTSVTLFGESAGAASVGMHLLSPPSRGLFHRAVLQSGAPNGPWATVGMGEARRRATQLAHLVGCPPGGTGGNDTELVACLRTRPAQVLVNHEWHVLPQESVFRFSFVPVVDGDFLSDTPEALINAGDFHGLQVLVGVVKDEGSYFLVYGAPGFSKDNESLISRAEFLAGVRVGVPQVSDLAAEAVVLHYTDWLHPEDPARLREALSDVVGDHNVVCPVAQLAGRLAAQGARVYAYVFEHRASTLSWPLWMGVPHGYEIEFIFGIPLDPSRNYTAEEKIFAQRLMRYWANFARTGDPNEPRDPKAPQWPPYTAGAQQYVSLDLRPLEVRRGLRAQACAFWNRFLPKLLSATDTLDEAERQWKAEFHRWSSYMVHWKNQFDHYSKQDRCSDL

Acetylcholinesterase [5] = biological target: T2, Acetylcholinesterase; assay: Competitive inhibition of AChE (unknown origin) using acetylthiocholine iodide as substrate by Dixon plot analysis
Method in brief: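 Ellman kinetics on AChE, added as a 0.09 units/mL solution, in pH 8 phosphate buffer with a 15 min 25 °C preincubation. Inhibitor at 0, 0.70 and 1.40 µM; acetylthiocholine iodide at 1, 2, 4 and 8 mM; DTNB detection at 412 nm. Mode, Km and Vmax from Lineweaver–Burk plots; Ki from Dixon plot.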

Cholinesterase [6] = biological target: T1, Cholinesterase; assay: Mixed-type inhibition of equine serum BChE using S-butyrylthiocholine chloride as substrate by Dixon plot analysis
Method in brief: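 Equine serum BChE run in the same Ellman kinetic format, pH 8, with a 15 min 25 °C preincubation. Inhibitor at 0, 0.90 and 1.81 µM; S-butyrylthiocholine chloride at 1, 2, 4 and 8 mM; read at 412 nm. Inhibition mode, Km and Vmax taken from Lineweaver–Burk plots; Ki from Dixon plot.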

T1 sequence (P81908 whole entry): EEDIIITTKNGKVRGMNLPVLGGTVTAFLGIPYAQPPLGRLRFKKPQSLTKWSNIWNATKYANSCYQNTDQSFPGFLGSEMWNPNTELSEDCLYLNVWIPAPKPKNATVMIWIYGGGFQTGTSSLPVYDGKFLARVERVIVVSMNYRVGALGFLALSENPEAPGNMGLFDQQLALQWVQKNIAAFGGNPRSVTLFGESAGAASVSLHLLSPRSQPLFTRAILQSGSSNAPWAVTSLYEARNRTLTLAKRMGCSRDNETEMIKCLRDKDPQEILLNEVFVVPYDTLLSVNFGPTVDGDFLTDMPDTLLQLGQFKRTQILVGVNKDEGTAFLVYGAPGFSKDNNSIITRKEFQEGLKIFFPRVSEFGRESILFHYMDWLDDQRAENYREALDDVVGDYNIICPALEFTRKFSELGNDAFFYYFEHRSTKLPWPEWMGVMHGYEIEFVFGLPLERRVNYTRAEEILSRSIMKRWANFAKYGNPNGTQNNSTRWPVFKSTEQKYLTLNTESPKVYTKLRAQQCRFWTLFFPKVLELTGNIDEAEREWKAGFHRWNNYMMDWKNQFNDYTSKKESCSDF

With `Cc1ccccc1/C=C1\CN(C(=O)[C@@H]2CCN(C)[C@]23C(=O)Nc2ccccc23)C[C@]2(C1=O)[C@H](c1ccccc1C)CN(C)[C@]21C(=O)Nc2ccccc21` (racemic) the IC50 (Cholinesterase [1]) was 12.5 µM, the Ratio IC50 [2] was 0.75 and the Ratio IC50 [3] was 1.33. It also gave an IC50 (Acetylcholinesterase [4]) of 9.43 µM.

`C=CC(=O)N1C/C(=C\c2ccc(F)cc2)C(=O)[C@@]2(C1)[C@H](c1ccc(F)cc1)CN(C)[C@]21C(=O)Nc2ccccc21` (racemic) gave an IC50 (Cholinesterase [1]) of 3.39 µM, a Ratio IC50 [2] of 2.3 and a Ratio IC50 [3] of 0.43. For the same compound, the IC50 (Acetylcholinesterase [4]) was 7.8 µM.

In the case of `COc1ccccc1/C=C1\CN(C(=O)[C@@H]2CCN(C)[C@]23C(=O)Nc2ccccc23)C[C@]2(C1=O)[C@H](c1ccccc1OC)CN(C)[C@]21C(=O)Nc2ccccc21` (racemic), the IC50 (Cholinesterase [1]) is reported as 10.4 µM, the Ratio IC50 [2] is reported as 0.45 and the Ratio IC50 [3] is reported as 2.2. It also gave an IC50 (Acetylcholinesterase [4]) of 4.73 µM.

With `CN1CC[C@@H](C(=O)N2C/C(=C\c3ccc(F)cc3)C(=O)[C@@]3(C2)[C@H](c2ccc(F)cc2)CN(C)[C@]32C(=O)Nc3ccccc32)[C@@]12C(=O)Nc1ccccc12` (racemic) the Ki (Acetylcholinesterase [5]) was 2.01 µM, the IC50 (Cholinesterase [1]) was 7.82 µM and the Ratio IC50 [2] was 0.3. For the same compound, the Ratio IC50 [3] was 3.33 and the IC50 (Acetylcholinesterase [4]) was 2.35 µM.

In the case of `C=CC(=O)N1C/C(=C\c2cccc3ccccc23)C(=O)[C@@]2(C1)[C@H](c1cccc3ccccc13)CN(C)[C@]21C(=O)Nc2ccccc21` (racemic), the IC50 (Cholinesterase [1]) is reported as 8.85 µM, the Ratio IC50 [2] is reported as 0.86 and the Ratio IC50 [3] is reported as 1.17. For the same compound, the IC50 (Acetylcholinesterase [4]) was 7.59 µM.

In the case of `C=CC(=O)N1C/C(=C\c2ccc(C)cc2)C(=O)[C@@]2(C1)[C@H](c1ccc(C)cc1)CN(C)[C@]21C(=O)Nc2ccccc21` (racemic), the IC50 (Cholinesterase [1]) is reported as 9.28 µM, the Ratio IC50 [2] is reported as 0.81 and the Ratio IC50 [3] is reported as 1.24. The IC50 (Acetylcholinesterase [4]) was 7.49 µM.

Work on `CN1CC[C@@H](C(=O)N2C/C(=C\c3ccccc3F)C(=O)[C@@]3(C2)[C@H](c2ccccc2F)CN(C)[C@]32C(=O)Nc3ccccc32)[C@@]12C(=O)Nc1ccccc12` (racemic) yielded an IC50 (Cholinesterase [1]) of 7.44 µM, a Ratio IC50 [2] of 0.83 and a Ratio IC50 [3] of 1.2. The IC50 (Acetylcholinesterase [4]) was 6.18 µM.

With `Cc1ccc(/C=C2\CN(C(=O)[C@@H]3CCN(C)[C@]34C(=O)Nc3ccccc34)C[C@]3(C2=O)[C@H](c2ccc(C)cc2)CN(C)[C@]32C(=O)Nc3ccccc32)cc1` (racemic) the IC50 (Cholinesterase [1]) was 11.3 µM, the Ratio IC50 [2] was 0.68 and the Ratio IC50 [3] was 1.47. It also gave an IC50 (Acetylcholinesterase [4]) of 7.67 µM.

In the case of `C=CC(=O)N1C/C(=C\c2ccc(Cl)cc2Cl)C(=O)[C@@]2(C1)[C@H](c1ccc(Cl)cc1Cl)CN(C)[C@]21C(=O)Nc2ccccc21` (racemic), the IC50 (Cholinesterase [1]) is reported as 5.32 µM, the Ratio IC50 [2] is reported as 1.15 and the Ratio IC50 [3] is reported as 0.87. For the same compound, the IC50 (Acetylcholinesterase [4]) was 6.14 µM.

In the case of `CN1CC[C@@H](C(=O)N2C/C(=C\c3cccc([N+](=O)[O-])c3)C(=O)[C@@]3(C2)[C@H](c2cccc([N+](=O)[O-])c2)CN(C)[C@]32C(=O)Nc3ccccc32)[C@@]12C(=O)Nc1ccccc12` (racemic), the IC50 (Cholinesterase [1]) is reported as 12.3 µM, the Ratio IC50 [2] is reported as 0.2 and the Ratio IC50 [3] is reported as 5. It also gave an IC50 (Acetylcholinesterase [4]) of 2.47 µM.

Compound `C=CC(=O)N1C/C(=C\c2ccccc2F)C(=O)[C@@]2(C1)[C@H](c1ccccc1F)CN(C)[C@]21C(=O)Nc2ccccc21` (racemic) has an IC50 (Cholinesterase [1]) of 3.21 µM, a Ki (Cholinesterase [6]) of 6.76 µM and a Ratio IC50 [2] of 2.14. It also gave a Ratio IC50 [3] of 0.47 and an IC50 (Acetylcholinesterase [4]) of 6.88 µM.

With `CN1CC[C@@H](C(=O)N2C/C(=C\c3ccccc3)C(=O)[C@@]3(C2)[C@H](c2ccccc2)CN(C)[C@]32C(=O)Nc3ccccc32)[C@@]12C(=O)Nc1ccccc12` (racemic) the IC50 (Cholinesterase [1]) was 9.34 µM, the Ratio IC50 [2] was 0.28 and the Ratio IC50 [3] was 3.55. The IC50 (Acetylcholinesterase [4]) was 2.63 µM.

`C=CC(=O)N1C/C(=C\c2ccc(Cl)cc2)C(=O)[C@@]2(C1)[C@H](c1ccc(Cl)cc1)CN(C)[C@]21C(=O)Nc2ccccc21` (racemic) gave an IC50 (Cholinesterase [1]) of 6.77 µM, a Ratio IC50 [2] of 1.24 and a Ratio IC50 [3] of 0.81. The IC50 (Acetylcholinesterase [4]) was 8.4 µM.

With `C=CC(=O)N1C/C(=C\c2cccc([N+](=O)[O-])c2)C(=O)[C@@]2(C1)[C@H](c1cccc([N+](=O)[O-])c1)CN(C)[C@]21C(=O)Nc2ccccc21` (racemic) the IC50 (Cholinesterase [1]) was 7.74 µM, the Ratio IC50 [2] was 0.69 and the Ratio IC50 [3] was 1.45. The IC50 (Acetylcholinesterase [4]) was 5.34 µM.

`C=CC(=O)N1C/C(=C\c2ccccc2OC)C(=O)[C@@]2(C1)[C@H](c1ccccc1OC)CN(C)[C@]21C(=O)Nc2ccccc21` (racemic) showed an IC50 (Cholinesterase [1]) of 4.22 µM, a Ratio IC50 [2] of 0.97 and a Ratio IC50 [3] of 1.03. It also gave an IC50 (Acetylcholinesterase [4]) of 4.1 µM.

Compound `C=CC(=O)N1C/C(=C\c2ccccc2Cl)C(=O)[C@@]2(C1)[C@H](c1ccccc1Cl)CN(C)[C@]21C(=O)Nc2ccccc21` (racemic) has an IC50 (Cholinesterase [1]) of 4.2 µM, a Ratio IC50 [2] of 1.22 and a Ratio IC50 [3] of 0.82. For the same compound, the IC50 (Acetylcholinesterase [4]) was 5.12 µM.

`C=CC(=O)N1C/C(=C\c2ccccc2C)C(=O)[C@@]2(C1)[C@H](c1ccccc1C)CN(C)[C@]21C(=O)Nc2ccccc21` (racemic) gave an IC50 (Cholinesterase [1]) of 3.86 µM, a Ratio IC50 [2] of 1.03 and a Ratio IC50 [3] of 0.97. It also gave an IC50 (Acetylcholinesterase [4]) of 3.97 µM.

Work on `CN1CC[C@@H](C(=O)N2C/C(=C\c3ccccc3Cl)C(=O)[C@@]3(C2)[C@H](c2ccccc2Cl)CN(C)[C@]32C(=O)Nc3ccccc32)[C@@]12C(=O)Nc1ccccc12` (racemic) yielded an IC50 (Cholinesterase [1]) of 9.38 µM, a Ratio IC50 [2] of 0.55 and a Ratio IC50 [3] of 1.81. For the same compound, the IC50 (Acetylcholinesterase [4]) was 5.19 µM.

In the case of `CN1CC[C@@H](C(=O)N2C/C(=C\c3ccc(Cl)cc3)C(=O)[C@@]3(C2)[C@H](c2ccc(Cl)cc2)CN(C)[C@]32C(=O)Nc3ccccc32)[C@@]12C(=O)Nc1ccccc12` (racemic), the IC50 (Cholinesterase [1]) is reported as 9.44 µM, the Ratio IC50 [2] is reported as 0.65 and the Ratio IC50 [3] is reported as 1.54. For the same compound, the IC50 (Acetylcholinesterase [4]) was 6.14 µM.

Compound `CN1CC[C@@H](C(=O)N2C/C(=C\c3ccc(Cl)cc3Cl)C(=O)[C@@]3(C2)[C@H](c2ccc(Cl)cc2Cl)CN(C)[C@]32C(=O)Nc3ccccc32)[C@@]12C(=O)Nc1ccccc12` (racemic) has an IC50 (Cholinesterase [1]) of 17.9 µM, a Ratio IC50 [2] of 0.25 and a Ratio IC50 [3] of 4.05. The IC50 (Acetylcholinesterase [4]) was 4.42 µM.

With `CN1CC[C@@H](C(=O)N2C/C(=C\c3cccc4ccccc34)C(=O)[C@@]3(C2)[C@H](c2cccc4ccccc24)CN(C)[C@]32C(=O)Nc3ccccc32)[C@@]12C(=O)Nc1ccccc12` (racemic) the IC50 (Cholinesterase [1]) was 19.1 µM, the Ratio IC50 [2] was 0.26 and the Ratio IC50 [3] was 3.88. For the same compound, the IC50 (Acetylcholinesterase [4]) was 4.93 µM.

Compound `C=CC(=O)N1C/C(=C\c2ccccc2)C(=O)[C@@]2(C1)[C@H](c1ccccc1)CN(C)[C@]21C(=O)Nc2ccccc21` (racemic) has an IC50 (Cholinesterase [1]) of 7.52 µM, a Ratio IC50 [2] of 1.16 and a Ratio IC50 [3] of 0.86. It also gave an IC50 (Acetylcholinesterase [4]) of 8.74 µM.

— ChEMBL document CHEMBL3112490, “Ionic liquid mediated synthesis of mono- and bis-spirooxindole-hexahydropyrrolidines as cholinesterase inhibitors and their molecular docking studies” (Bioorg Med Chem, 2014)
